Assay results from ChEMBL document CHEMBL1144804, “Sesquiterpene quinones and related metabolites from Phyllosticta spinarum, a fungal strain endophytic in Platycladus orientalis of the Sonoran Desert” (J Nat Prod, 2008).
Calls of active or inactive are those of the source. No cut-off for these calls is given here.

Tests used:
Format in all cases: functional, cell-based
NIH3T3 [1] = test: Induction of apoptosis in mouse NIH3T3 cells assessed as accumulation at subG1 phase at 0.5 ug/ml after 24 hrs by flow cytometry
PC-3M [2] = test: Induction of apoptosis in human PC3M cells assessed as accumulation at subG1 phase at 0.5 ug/ml after 24 hrs by flow cytometry
Outline: (§1)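 PC-3M cells at about 75% confluency were seeded at 2.5 × 10^5 cells/well and left to reattach overnight at 37 °C in 5% CO2. They were then treated for 24 h in RPMI 1640 with 10% FBS, penicillin 100 IU/mL, streptomycin 50 µg/mL and Glutamax 2 mM. Controls were 0.1% DMSO (negative) and 0.5 µg/mL nocodazole (positive). Floating and adherent cells were pooled, PBS-washed, stained for DNA content with Guava cell cycle reagent, and scored as % sub-G1 by flow cytometry.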

[3] = Antiproliferative activity against human PC3M cells by MTT assay; settings: PC-3M
Outline: (§2)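 Cells were exposed to serial dilutions of DMSO-dissolved samples for 72 h in RPMI 1640 with 10% fetal bovine serum and glutamax. Viability was read by the tetrazolium (MTT) colorimetric assay as inhibition of proliferation.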

NCI-H460 = test: Antiproliferative activity against human NCI-H460 cells by MTT assay; outline: as §2
MIA PaCa-2 = test: Antiproliferative activity against human MIAPaCa2 cells by MTT assay; outline: as §2
SF-268 = test: Antiproliferative activity against human SF268 cells by MTT assay; outline: as §2
PC-3M [4] = test: Induction of apoptosis in human PC3M cells assessed as accumulation at subG1 phase at 2.5 to 10 uM after 24 hrs by flow cytometry; outline: as §1
MCF7 = test: Antiproliferative activity against human MCF7 cells by MTT assay; outline: as §2
NIH3T3 [5] = test: Induction of apoptosis in mouse NIH3T3 cells assessed as accumulation at subG1 phase at 2.5 to 10 uM after 24 hrs by flow cytometry

Row | IC50 (NCI-H460) [nM] | IC50 (MIA PaCa-2) [nM] | IC50 (MCF7) [nM] | Structure (SMILES) | Activity (NIH3T3 [1]) | Activity (PC-3M [2]) | IC50 [3] [nM] | IC50 (SF-268) [nM] | Activity (PC-3M [4]) | Activity (NIH3T3 [5])
1 |  |  |  | COC(=O)Nc1nc2cc(C(=O)c3cccs3)ccc2[nH]1 | Active | Active |  |  |  | 
2 | 10 |  |  | COc1cccc2c1C(=O)c1c(O)c3c(c(O)c1C2=O)C[C@@](O)(C(=O)CO)C[C@@H]3O[C@H]1C[C@H](N)[C@H](O)[C@H](C)O1 [DOXORUBICIN] |  |  | 1110 |  |  | 
3 | 4300 | 2800 | 1500 | C=C1CC[C@H]2C(C)(C)CCC[C@]2(C)[C@H]1CC1=C(O)C(=O)C(CO)=CC1=O [TAURANIN] |  |  | 3500 | 1800 | Active | Active
